MrgX1 allo act: allosterically activates human MrgX1 receptor signaling; 0.63% of 310,000 active; Q96LB2; MrgX1-HEK293, Fluo-4 calcium flux, FDSS; stronger effect = higher value; B-score at 10 µM;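 active = plate-corrected calcium response at least 3 library SD above typical, normal starting fluorescence, not activating the receptor alone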;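 also: compound read alongside a low EC10 to EC30 dose of BAM8-22 agonist; peak minus trough fluorescence over baseline measured at the second addition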
Target sequence (Q96LB2 whole entry, looked up): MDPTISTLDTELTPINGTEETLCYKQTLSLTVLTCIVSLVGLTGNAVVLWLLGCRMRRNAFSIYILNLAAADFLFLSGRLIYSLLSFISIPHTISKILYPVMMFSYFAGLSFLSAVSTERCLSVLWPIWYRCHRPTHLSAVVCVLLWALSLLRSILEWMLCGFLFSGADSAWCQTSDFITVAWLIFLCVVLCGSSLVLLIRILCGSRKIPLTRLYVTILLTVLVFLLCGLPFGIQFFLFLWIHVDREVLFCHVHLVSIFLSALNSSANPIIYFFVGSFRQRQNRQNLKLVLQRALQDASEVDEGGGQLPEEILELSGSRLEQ
MrgX1 ag: activates human MrgX1 receptor signaling. Q96LB2. MrgX1-HEK293 cells, Fluo-4 calcium fluorescence, agonist mode; stronger effect = higher value. B-score at 10 µM. 0.44% of 310,000 active. AID 588627;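 active = calcium response B-score plate-corrected fluorescence ratio at least 3 library SD, with starting fluorescence B-score inside 5 SD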
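Material: MrgX1-expressing HEK293 cells; input: 15,000 cells per well; doses: test compound given as first of three sequential additions; schedule: overnight plating before 1 h dye loading; technique: Fluo-4 NW calcium-flux fluorescence, kinetic read; evaluation: baseline-normalised fluorescence change ratio, B-scored; control set: plate-wise positive and negative controls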
MrgX1 antag: antagonists of human MrgX1 receptor | Q96LB2 | B-score at 10 µM | 1.3% of 310,000 active | MRGX1-HEK293 calcium flux, Fluo-4, BAM8-22 antagonism; stronger effect = lower value;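 active = calcium-response B-score plate-corrected more than 3 library SD below zero, starting fluorescence within 5 deviations, no agonist response on first addition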;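 also: peak minus trough fluorescence over baseline after final BAM8-22 challenge near maximal dose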
RGS4 pot: RGS4 potentiation or activation; AID 463111; 0.92% of 310,000 active; HEK293 M3R/inducible RGS4, carbachol calcium flux Fluo4; stronger effect = lower value; B-score at 10 µM;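 active = B-score of the integrated calcium signal more than 4 SD below the library mean, with starting fluorescence not abnormally high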;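 also: negative B-score means reduced calcium response which marks RGS4 activation or potentiation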
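System – HEK293 FlpIn-TREx cells, stable M3R, doxycycline-inducible RGS4 · Reagent – ECmax carbachol challenge · Times – compound preincubation 20 min at room temperature before agonist · Technique – Fluo4 fluorescence kinetic imaging of calcium · Measure – B score of integrated Fluo4 ratio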
RGS4 inh: inhibitors of human RGS4 | 0.45% of 310,000 active | HEK293 M3R/RGS4 inducible, Fluo-4 calcium flux; stronger effect = higher value; triggered by carbachol at its EC20 | P49798 | AID 463165 | B-score at 10 µM;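 active = B-score, a plate-corrected calcium signal, over three deviations above library mean, with baseline fluorescence within five deviations of library mean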;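 also: RGS4 expression induced by doxycycline in cells with stable M3 receptor; B-score is computed from the integrated fluorescence ratio over baseline after carbachol; higher B-score means a larger calcium signal and so more RGS4 inhibition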
Target sequence (P49798 whole entry, looked up): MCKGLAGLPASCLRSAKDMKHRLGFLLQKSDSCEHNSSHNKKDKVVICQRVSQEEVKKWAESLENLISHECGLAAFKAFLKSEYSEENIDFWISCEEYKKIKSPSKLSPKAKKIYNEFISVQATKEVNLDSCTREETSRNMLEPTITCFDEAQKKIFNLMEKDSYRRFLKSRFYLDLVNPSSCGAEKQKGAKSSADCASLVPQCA
MrgX1 ant reconf: human MrgX1 receptor antagonism, re-confirmation screen | 19% of 2,300 active | AID 602420 | remaining BAM8-22 calcium response % of control (stronger effect = lower value), % at 10 µM | MrgX1-HEK293, BAM8-22 calcium flux, Fluo-4; stronger effect = lower value | shares compounds with MrgX1 antag;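 active = remaining agonist calcium response no higher than 100% minus 3 SD of agonist-only control wells, with starting fluorescence near control levels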;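 also: agonist BAM8-22 given at a near maximal EC90 to ECmax level; peak minus minimum fluorescence divided by baseline after agonist addition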
HEK293 Ca flux: activity in parental HEK293 cells lacking MrgX1; shares compounds with MrgX1 antag; Fluo-4 calcium fluorescence, FDSS; fluorescence ratio F(max-min)/F0 at 10 µM; 2% of 4,000 active; AID 624111;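 active = duplicate-averaged calcium fluorescence ratio at least three times the standard deviation of buffer wells, a nonspecific response in parental cells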
HEK293 Ca counter: activity in parental HEK293 cells without MrgX1. 0.4% of 4,000 active. shares compounds with MrgX1 antag. parental HEK293 calcium flux, Fluo-4 fluorescence ratio; stronger effect = higher value. fluorescence ratio F(max-min)/F0 at 10 µM;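 active = calcium fluorescence ratio, averaged over duplicates, at least 3 SD of the buffer-well ratio, meaning a nonspecific response in receptor-free cells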;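 also: untransfected parental HEK293 lacking MrgX1 used as counterscreen for MrgX1 allosteric activators; fluorescence change taken during the second addition on a kinetic imager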
HEK293 Ca cntr2: counter-screen for MrgX1 activators: effect in parental HEK293 cells. shares compounds with MrgX1 antag. Fluo-4 calcium fluorescence (FDSS); stronger effect = higher value. fluorescence ratio F(max-min)/F0 at 10 µM. 8.7% of 4,000 active;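 active = calcium fluorescence ratio at least three times the spread of buffer wells, meaning a non-specific response in parental cells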
Hits are given with their value. This is a sample that favours compounds with a hit; in the whole collection about 3.5% have one here.

Screening O=C(NCCN1CCOCC1)c1ccccc1N1C(=O)[C@@H]2Cc3c([nH]c4ccccc34)C(c3ccccc3)N2C1=O (stereo not given in full) returned MrgX1 allo act inactive, MrgX1 ag inactive, MrgX1 antag -6.8, RGS4 pot inactive, RGS4 inh inactive, MrgX1 ant reconf inactive, HEK293 Ca flux inactive, HEK293 Ca counter inactive and HEK293 Ca cntr2 inactive.
`COc1ccc(S(=O)(=O)N2CCCOC2CNC(=O)C(=O)NCc2ccccc2F)cc1C` (stereo not given) gave MrgX1 allo act inactive, MrgX1 ag inactive, MrgX1 antag inactive, RGS4 pot inactive and RGS4 inh inactive.
`COc1ccccc1NC(=O)CSc1ccc(-c2ccc(-n3ccnc3)cc2)nn1` gave MrgX1 allo act inactive, MrgX1 ag inactive, MrgX1 antag -5.1, RGS4 pot inactive, RGS4 inh inactive, MrgX1 ant reconf inactive, HEK293 Ca flux inactive, HEK293 Ca counter inactive and HEK293 Ca cntr2 inactive.
Cn1nc(C(C)(C)C)c([N+](=O)[O-])c1C(=O)NC1CCCCC1 was read as MrgX1 allo act inactive, MrgX1 ag inactive, MrgX1 antag inactive, RGS4 pot inactive and RGS4 inh inactive.
Screening CC1CCN(c2nc3c(c(=O)[nH]c(=O)n3C)n2CC(C)CSc2nnnn2-c2ccccc2)CC1 (stereo not given) returned MrgX1 allo act inactive, MrgX1 ag inactive, MrgX1 antag inactive, RGS4 pot inactive and RGS4 inh inactive.
CC(C)Sc1nc(C(F)(F)F)cc(=O)n1-c1ccccc1 was read as MrgX1 allo act inactive, MrgX1 ag inactive, MrgX1 antag -8.2, RGS4 pot inactive, RGS4 inh inactive, MrgX1 ant reconf inactive, HEK293 Ca flux inactive, HEK293 Ca counter inactive and HEK293 Ca cntr2 inactive.
For COc1ccccc1CNC(=O)c1cc(-c2ccccc2C)n(CC2CC(c3cccc([N+](=O)[O-])c3)=NO2)n1 (stereo not given) the results were MrgX1 allo act inactive, MrgX1 ag inactive and MrgX1 antag inactive.
For Cc1cc(Br)ccc1NCc1ccccn1 the results were MrgX1 allo act inactive, MrgX1 ag inactive, MrgX1 antag -6.01, RGS4 pot inactive, RGS4 inh inactive, MrgX1 ant reconf inactive, HEK293 Ca flux inactive, HEK293 Ca counter inactive and HEK293 Ca cntr2 inactive.
For COc1ccc(/C=C/C(=O)OCC(=O)Nc2ccc(N3CCOCC3)cc2)cc1OC the results were MrgX1 allo act inactive, MrgX1 ag inactive, MrgX1 antag inactive, RGS4 pot inactive and RGS4 inh inactive.
Screening COC(=O)c1ccc(Oc2ccc(S(=O)(=O)N3CCCCC3)cc2N)cc1 returned MrgX1 allo act inactive, MrgX1 ag inactive, MrgX1 antag -4.9, RGS4 pot inactive, RGS4 inh inactive, MrgX1 ant reconf inactive, HEK293 Ca flux inactive, HEK293 Ca counter inactive and HEK293 Ca cntr2 inactive.
`Cc1nnc(NC(=O)CSc2ccc(-c3cccnc3)nn2)s1` gave MrgX1 allo act inactive, MrgX1 ag inactive, MrgX1 antag -5.64, RGS4 pot inactive, RGS4 inh inactive, MrgX1 ant reconf inactive, HEK293 Ca flux inactive, HEK293 Ca counter inactive and HEK293 Ca cntr2 inactive.
Screening COc1ccc(-c2nn(-c3ccccc3)cc2/C=N/O)cc1 returned MrgX1 allo act inactive, MrgX1 ag inactive, MrgX1 antag inactive, RGS4 pot inactive and RGS4 inh inactive.
For COc1c2ccoc2nc2c(OC)c(OC[C@@H](O)C(C)(C)O)ccc12 the results were MrgX1 allo act inactive, MrgX1 ag inactive and MrgX1 antag inactive.
Screening Cn1cccc1-c1nc2ccccc2n1Cc1ccccc1 returned MrgX1 allo act inactive, MrgX1 ag inactive, MrgX1 antag -4.93, RGS4 pot inactive, RGS4 inh inactive, MrgX1 ant reconf inactive, HEK293 Ca flux inactive, HEK293 Ca counter inactive and HEK293 Ca cntr2 inactive.
For COC(=O)c1c(NC(=O)CN2C(=O)NC3(CCC(C(C)(C)C)CC3)C2=O)sc2c1CCCCC2 (stereo not given) the results were MrgX1 allo act inactive, MrgX1 ag inactive, MrgX1 antag inactive, RGS4 pot inactive and RGS4 inh inactive.
`CC(C)(C)c1nnc(NC(=O)c2cc(-c3ccccc3)nc3ccccc23)s1` gave MrgX1 allo act inactive, MrgX1 ag inactive, MrgX1 antag inactive, RGS4 pot inactive and RGS4 inh inactive.
For CCc1cccc2cc3c(N)c(C(=O)Nc4ccc(S(=O)(=O)N5CCCC5)cc4)sc3nc12 the results were MrgX1 allo act inactive, MrgX1 ag inactive, MrgX1 antag -9.7, RGS4 pot inactive, RGS4 inh inactive, MrgX1 ant reconf inactive, HEK293 Ca flux 0.408, HEK293 Ca counter inactive and HEK293 Ca cntr2 inactive.
For Cc1cccc(C(=O)Nc2nnc(SCC(=O)Nc3ccc4c(c3)oc3ccccc34)s2)c1 the results were MrgX1 allo act inactive, MrgX1 ag inactive, MrgX1 antag -11, RGS4 pot inactive, RGS4 inh inactive, MrgX1 ant reconf inactive, HEK293 Ca flux inactive, HEK293 Ca counter inactive and HEK293 Ca cntr2 inactive.
`CC(C)C(=O)N1CCN(c2ccccc2NC(=S)NC(=O)Cc2ccccc2)CC1` gave MrgX1 allo act inactive, MrgX1 ag inactive, MrgX1 antag inactive, RGS4 pot inactive and RGS4 inh inactive.
Screening Cc1ccc(C(=O)c2c[nH]c3c(F)cc(F)cc3c2=O)cc1 returned MrgX1 allo act inactive, MrgX1 ag inactive, MrgX1 antag -6.8, RGS4 pot inactive, RGS4 inh inactive, MrgX1 ant reconf inactive, HEK293 Ca flux inactive, HEK293 Ca counter inactive and HEK293 Ca cntr2 inactive.
`COC(=O)C1=C(N)Oc2cc(C)n(Cc3cccnc3)c(=O)c2C1c1cc(OC)ccc1OC` (stereo not given) gave MrgX1 allo act inactive, MrgX1 ag inactive, MrgX1 antag inactive, RGS4 pot inactive and RGS4 inh inactive.
COc1cc(NS(C)(=O)=O)ccc1Nc1c2ccccc2nc2ccccc12 was read as MrgX1 allo act inactive, MrgX1 ag inactive, MrgX1 antag -6.74, MrgX1 ant reconf inactive, HEK293 Ca flux inactive, HEK293 Ca counter inactive and HEK293 Ca cntr2 inactive.
`CC(C)(Oc1ccc(Cl)cc1)C(=O)NC1CC1` gave MrgX1 allo act inactive, MrgX1 ag inactive, MrgX1 antag inactive, RGS4 pot inactive and RGS4 inh inactive.
Screening CC(/C=C1\SC(=S)N(NS(=O)(=O)c2ccc(C)cc2)C1=O)=C\c1ccccc1 returned MrgX1 allo act inactive, MrgX1 ag inactive, MrgX1 antag -13.7, RGS4 pot -7.31, RGS4 inh inactive, MrgX1 ant reconf inactive, HEK293 Ca flux inactive, HEK293 Ca counter inactive and HEK293 Ca cntr2 47.4.

Source: PubChem
